Results taken from ChEMBL document CHEMBL3585256, “Triphenylphosphonium Cations of the Diterpenoid Isosteviol: Synthesis and Antimitotic Activity in a Sea Urchin Embryo Model” (J Nat Prod, 2015).
The source made the active and inactive calls.

Key:
Paracentrotus lividus [1] = assay: Antimitotic activity against sea urichin L embryo model assessed as cleavage alteration after 2.5 to 5.5 hrs of fertilization by sea urichin embryo assay; type: functional
Paracentrotus lividus [2] = assay: Antimitotic activity against sea urichin L embryo model assessed as full mitotic arrest by sea urichin embryo assay; type: functional
Paracentrotus lividus [3] = assay: Antimitotic activity against sea urichin L embryo model assessed as embryo spinning by sea urichin embryo assay; type: functional
Paracentrotus lividus [4] = assay: Antimitotic activity against sea urichin L embryo model assessed as inhibition of skeletal spiculae growth by sea urichin embryo assay; type: functional
Summary of the method: (§1)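 Hatched free-swimming blastulae (8−9 h postfertilization) exposed to compound and followed to four-arm pluteus (34−36 h). Scored for spicule growth inhibition or arrest at late gastrula. Gametes obtained by intracoelomic 0.5 M KCl; embryos grown in filtered seawater at room temperature with paddle stirring, monolayer up to 2000 embryos/mL. Stocks in DMSO diluted with EtOH, or in water.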

Paracentrotus lividus [5] = assay: Induction of mitotic spindle defects in sea urichin L embryo model assessed as aberrant mitotic spindles by conventional light microscopy; type: functional, organism-based
Summary of the method: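 Eggs exposed 8−15 min postfertilization, incubated at 21 °C. Mitotic apparatus examined by light microscopy at 1 h (first cleavage anaphase) and 2.5 h postfertilization, scored for aberrant, multipolar or absent spindles.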

Paracentrotus lividus [6] = assay: Antimitotic activity against sea urichin L embryo model assessed as death of embryo at hatched blastula stage by sea urichin embryo assay; type: functional
Paracentrotus lividus [7] = assay: Induction of mitotic spindle defects in sea urichin L embryo model assessed as formation of aberrant mitotic spindles at 2 uM by conventional light microscopy
BALL-1 = assay: Cytotoxicity against human BALL-1 cells by MTT assay; type: functional; settings: read-out: LD50 (the source's name)
HL-60 = assay: Cytotoxicity against human HL60 cells by MTT assay; type: functional, cell-based
Paracentrotus lividus [8] = assay: Toxicity in sea urichin L embryo assessed as development up to 4 uM; type: organism-based; settings: in vivo
Summary of the method: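 Fertilized eggs exposed 8−15 min postfertilization to 2-fold decreasing concentrations, with cleavage alteration or arrest scored at 2.5−5.5 h. Effective threshold concentration defined as the lowest giving 100% cleavage alteration and embryo death before hatching, with no effect at 2-fold lower. Final DMSO ≤0.05% and EtOH ≤1%. Run in duplicate.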

[9] = Cytotoxicity against human NUGC3 cells by MTT assay; type: functional; settings: NUGC-3, read-out: LD50 (the source's name)
MOLT-4 = assay: Cytotoxicity against human MOLT4 cells by MTT assay; type: functional; settings: read-out: LD50 (the source's name)
Paracentrotus lividus [10] = assay: Antimitotic activity against sea urichin L embryo model assessed as late gastrula stage by sea urichin embryo assay; type: functional; summary of the method: as §1
Paracentrotus lividus [11] = assay: Induction of mitotic spindle defects in sea urichin L embryo model assessed as complete blocked of spindle assembly at 50 nM by conventional light microscopy

Row | Structure (SMILES) | EC (Paracentrotus lividus [1]) | EC (Paracentrotus lividus [2]) | EC (Paracentrotus lividus [3]) | EC (Paracentrotus lividus [4]) | Activity (Paracentrotus lividus [5]) | EC (Paracentrotus lividus [6]) | Activity (Paracentrotus lividus [7]) | CC50 (BALL-1) | IC50 (HL-60) | Activity (Paracentrotus lividus [8]) | CC50 [9] | CC50 (MOLT-4) | EC (Paracentrotus lividus [10]) | Activity (Paracentrotus lividus [11])
1 | CC[N+](CC)(CC)CCOCCOCCOC(=O)[C@]1(C)CCC[C@@]2(C)[C@@H]3CC[C@@]4(C)C[C@]3(CC[C@@H]21)CC4=O.[Br-] | >100 µM | >100 µM | >100 µM | 40 µM |  |  |  |  |  |  |  |  |  | 
2 | C[C@@]12CC[C@@H]3[C@@](CC[C@H]4[C@@]3(C)CCC[C@@]4(C)C(=O)OCCOCCOCCOCC[P+](c3ccccc3)(c3ccccc3)c3ccccc3)(CC1=O)C2.[Br-] | 1 µM | 2 µM | >10 µM |  | Active |  |  |  |  |  |  |  |  | 
3 | C[C@@]12CC[C@@H]3[C@@](CC[C@H]4[C@@]3(C)CCC[C@@]4(C)C(=O)OCCCCCC[P+](c3ccccc3)(c3ccccc3)c3ccccc3)(CC1=O)C2.[Br-] | 2 µM | >4 µM | >4 µM |  | Active | 1 µM | Active |  |  |  |  |  |  | 
4 | CC(=O)O[C@H]1C(=O)[C@@]2(C)[C@H]([C@H](OC(=O)c3ccccc3)[C@]3(O)C[C@H](OC(=O)[C@H](O)[C@@H](NC(=O)c4ccccc4)c4ccccc4)C(C)=C1C3(C)C)[C@]1(OC(C)=O)CO[C@@H]1C[C@@H]2O [PACLITAXEL] | 0.5 µM | >10 µM | >10 µM |  |  | 2 µM |  |  |  |  |  |  |  | 
5 | C[C@@]12CC[C@@H]3[C@@](CC[C@H]4[C@@]3(C)CCC[C@@]4(C)C(=O)O)(CC1=O)C2 [ISOSTEVIOL] | >4 µM | >4 µM | >4 µM |  |  |  |  | 87 µM | 75 µM | Non-toxic | 167 µM | 84 µM |  | 
6 | COC(=O)Nc1nc2cc(C(=O)c3cccs3)ccc2[nH]1 [NOCODAZOLE] | 0.005 µM | 0.1 µM | 0.1 µM |  |  | >0.5 µM |  |  |  |  |  |  | 0.02 µM | Active
7 | C[C@@]12CC[C@@H]3[C@@](CC[C@H]4[C@@]3(C)CCC[C@@]4(C)C(=O)OCCOCCOCCOCCOCC[P+](c3ccccc3)(c3ccccc3)c3ccccc3)(CC1=O)C2.[Br-] | 1 µM | 4 µM | >10 µM |  | Active |  |  |  |  |  |  |  |  | 
8 | COc1cc([C@@H]2c3cc4c(cc3[C@@H](O[C@@H]3O[C@@H]5CO[C@@H](C)O[C@H]5[C@H](O)[C@H]3O)[C@H]3COC(=O)[C@H]23)OCO4)cc(OC)c1O [ETOPOSIDE] | 0.5 µM | >68 µM | >68 µM | 4 µM |  | 40 µM |  |  |  |  |  |  |  | 
9 | C[C@@]12CC[C@@H]3[C@@](CC[C@H]4[C@@]3(C)CCC[C@@]4(C)C(=O)OCCCCCCCC[P+](c3ccccc3)(c3ccccc3)c3ccccc3)(CC1=O)C2.[Br-] | 2 µM | >4 µM | >4 µM |  | Active | 0.5 µM |  |  |  |  |  |  |  | 
10 | CC[N+](CC)(CC)CCOCCOCCOCCOC(=O)[C@]1(C)CCC[C@@]2(C)[C@@H]3CC[C@@]4(C)C[C@]3(CC[C@@H]21)CC4=O.[Br-] | >100 µM | >100 µM | >100 µM | 100 µM |  |  |  |  |  |  |  |  |  | 
11 | C[C@@]12CC[C@@H]3[C@@](CC[C@H]4[C@@]3(C)CCC[C@@]4(C)C(=O)OCCC[P+](c3ccccc3)(c3ccccc3)c3ccccc3)(CC1=O)C2.[Br-] | 2 µM | >4 µM | >4 µM |  | Active | 4 µM |  |  |  |  |  |  |  | 
12 | C[C@@]12CC[C@@H]3[C@@](CC[C@H]4[C@@]3(C)CCC[C@@]4(C)C(=O)OCCOCCOCC[P+](c3ccccc3)(c3ccccc3)c3ccccc3)(CC1=O)C2.[Br-] | 1 µM | 2 µM | >10 µM |  | Active |  |  |  |  |  |  |  |  | 
